Results taken from PubChem BioAssay AID449763 (Sanford-Burnham Center for Chemical Genomics, 2010).
Screen size: about 330,000 compounds; about 1,100 (0.33%) were called active. Many of the other results were omitted from the sample, so actives are more common in it than they were. Values without a mark were called inactive.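 How the source made its calls: active means at 10 µM dose, activation of 40% or more, normalized to positive control; inactive means the rest.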

experiment: PERK-eIF2a-CHOP pathway stimulators – cell-based, CHO-CHOP luciferase reporter, luminescence, uHTS, primary screen (AID 449763); details: UPR activation, at 10 µM, active compounds read high, percent of tunicamycin response over DMSO baseline;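 further: 100% = tunicamycin at 10 µg/mL and 0% = DMSO alone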
How it was run: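 Dosing – one dose, 10 µM in 0.5% DMSO · System – CHO-CHOP cells, stable luciferase reporter of PERK-eIF2a-CHOP signalling · Input – 500 cells/well · Control set – tunicamycin 10 µg/mL final as positive, DMSO-only wells as negative · Timing – 6 h compound treatment, 37 °C · Measure – % activation vs tunicamycin · Technique – luminescence read with Steady-Glo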

In the case of `O=C(CN1CCN(S(=O)(=O)c2cc(Cl)ccc2Cl)CC1)c1ccc(O)c(O)c1`, the activation is reported as 95.7% (active).
For `OCCNc1nc(Nc2ccc(Cl)c(Cl)c2)nc2ccccc12`, the activation was 51.9% (active).
In the case of `O=C(NCCc1ccc(Cl)cc1)c1cccc(N2CCCC2=O)c1`, the activation is reported as 54.4% (active).
In the case of `Oc1cc2c(cc1O)CN(C(=S)NCCc1ccc(Cl)cc1)CCC2`, the activation is reported as 58.3% (active).
With `CC(C)(C)C(=O)OCc1nc(-c2ccc(O)c(O)c2)cs1` the activation was 170% (active).
With `CC(C)(C)Nc1nc(-c2ccccn2)nc2ccccc12` the activation was 61.4% (active).
For `Cc1ccc(Oc2nc(-c3ccccn3)nc3ccccc23)cc1`, the activation was 48.5% (active).
For `CC(=O)/C(=N\Nc1ccc(Cl)cc1Cl)Sc1cccc2cccnc12`, the activation was 184% (active).
In the case of `CCc1ccc2c(c1)C1(NN=C(c3ccccc3)S1)C(=O)N2` (centres undefined), the activation is reported as 135% (active).
In the case of `COC(=O)c1ccc(C(=O)Nc2cc(Cl)ccc2Cl)cc1NC(=O)c1ccccc1C`, the activation is reported as 49.7% (active).
With `O=C(Nc1ccc(OC(F)(F)F)cc1)c1ccc2c(c1)no[n+]2[O-]` the activation was 61% (active).
For `Cc1ccc(Cc2cnc(NC(=O)/C(C#N)=C/c3ccc(-c4cccc([N+](=O)[O-])c4)o3)s2)cc1`, the activation was 73.3% (active).
For `CCOC(=O)/C=c1\s/c(=C\c2ccc(C#N)cc2)c(=O)n1CC(=O)Nc1cccc(C)c1C`, the activation was 75.5% (active).
In the case of `CC1(C)CCSC(/C=C/c2ccccc2)=N1`, the activation is reported as 57.7% (active).
With `O=C(CSc1cccc2cccnc12)N/N=C/c1cccnc1` the activation was 227% (active).
In the case of `COc1cc(/C=C2/C(=O)ON=C2C)ccc1OCc1ccccc1F`, the activation is reported as 66.3% (active).
In the case of `CS(=O)(=O)N(Cc1ccccc1)c1ccc(C(=O)NN=C2CCCCCC2)cc1`, the activation is reported as 43.7% (active).

First: N#Cc1ccsc1NC(=O)CN1CCN(S(=O)(=O)c2cc(Cl)ccc2Cl)CC1
Second: COc1ccc(Cl)cc1S(=O)(=O)N1CCN(CC(=O)C(C)(C)C)CC1
The activation of the first is lower: -1.62% for the first, -1.27% for the second.

Going from `C[C@H](C(=O)CC(=O)OC(C)(C)C)[C@H](O)c1ccc(C(F)(F)F)cc1` to `Cn1cccc1/C=N/NC(=O)c1ccc(OC(F)(F)C(F)F)cc1`, the activation rises from 1.59% to 2.77%.

Compared with `COc1ccc(NC(=O)C2=C(C)NC(=O)NC2c2ccccc2[N+](=O)[O-])cc1` (centres undefined), `CC(=O)c1ccc(NC(=O)c2ccc(-n3cncn3)c([N+](=O)[O-])c2)cc1` is higher in activation: -2.61% for the first, 2.02% for the second.

Compared with `Cc1ccc(Nc2nc(N)nc(CN3CCN(Cc4ccccc4)CC3)n2)cc1Cl`, `CNc1nc(Nc2ccc(C)c(Cl)c2)nc(N)c1[N+](=O)[O-]` is higher in activation: 0.453% for the first, 5.39% for the second.

First: CCN(C(=O)CSc1nc(N)cc(=O)[nH]1)C1CCS(=O)(=O)C1 (centres undefined)
Second: Cc1nn(CC(=O)NCC2CCCO2)c(=O)c2cc3ccccc3n12 (centres undefined)
The activation of the first is higher: 1.25% for the first, -0.347% for the second.

Going from `CSCCNCc1cn(-c2ccc(F)cc2F)nc1-c1ccccc1C` to `CCCCn1nc(C(=O)N2CCc3ccccc32)c2ccccc2c1=O`, the activation falls from -1.15% to -1.34%.

First: COc1ccc(CCNC(=S)N2CCN(S(=O)(=O)c3ccc(Cl)cc3)CC2)cc1
Second: Cc1ccc(NC(=S)NCCc2ccc(Cl)cc2)c(C)c1
The activation of the first is lower: 1.93% for the first, 1.96% for the second.

First: CC1CCCC(NC(=O)c2cccc(N3CCCC3=O)c2)C1C (centres undefined)
Second: C/C(=N\NC(=O)c1cccc(N2CCCC2=O)c1)c1ccc(N)cc1
The activation of the first is higher: 3.2% for the first, 1.34% for the second.

Compared with `O=C(CSc1nnc(SCc2ccc(F)cc2)s1)Nc1ccc(C(=O)O)cc1`, `O=C(N/N=C/c1cccnc1)c1ccc(NC(=O)c2ccc(F)cc2)cc1` is higher in activation: -2.09% for the first, 1.11% for the second.

Compared with `Cc1ccc(C2NC(=S)NC3=C2N2CCC3CC2)cc1` (centres undefined), `O=C(c1cccs1)N1CCCC(c2nc(-c3ccc(F)cc3)no2)C1` (centres undefined) is higher in activation: -2.03% for the first, 1.93% for the second.

First: CC(C(=O)O)n1cnc2sc3c(c2c1=O)CCCC3 (centres undefined)
Second: NC(=O)C1CCN(C(=O)COc2ccc3c4c(c(=O)oc3c2)CCC4)CC1
The activation of the first is lower: -0.91% for the first, 1.77% for the second.

Going from `O=S(=O)(c1ccccc1)N(Cc1cccc(F)c1)c1ccccc1` to `Nc1nc(SCC(=O)NN(c2ccccc2)c2ccccc2)n[nH]1`, the activation rises from -1.78% to -0.687%.

Going from `CC1(C)CC(=O)C=C(NC2CC(C)(C)NC(C)(C)C2)C1` to `CCCC1CC(C)(C(=O)Cn2[nH]c(=O)ccc2=O)OC1=O` (centres undefined), the activation rises from 0.506% to 1.35%.

First: CCCC(=O)N1c2ccc(-c3csc(N)n3)cc2CC1C (centres undefined)
Second: Cc1onc(C(=O)NN)c1-c1csc(COc2ccccc2)n1
The activation of the first is higher: 4.75% for the first, -0.475% for the second.

First: c1ccc2c(NCC3CCCO3)nc(-c3ccncc3)nc2c1 (centres undefined)
Second: Cc1ccccc1CN(c1ccc(C(=O)NCC2CCCO2)cc1)S(C)(=O)=O (centres undefined)
The activation of the first is higher: -0.369% for the first, -1.43% for the second.

Compared with `COc1ccc(CNc2ncnc3ccccc23)cc1`, `COc1cnc(-c2ccccn2)nc1Oc1ccc(C(C)(C)C)cc1` is lower in activation: 5.16% for the first, 3.2% for the second.

Compared with `N#Cc1ccc(Oc2cc(C(F)(F)F)nc(-c3ccccn3)n2)cc1`, `Cn1nccc1NC(=O)Nc1ccc(OC(F)(F)F)cc1` is higher in activation: -0.253% for the first, 0.489% for the second.

Compared with `CCCCOc1ccc(C(=O)N/C(=C/C=C/c2ccccc2)C(=O)N2CCOCC2)cc1`, `CCOc1cc(/C=N/NC(=O)c2ccc(CSc3nncn3C)cc2)ccc1OCC(=O)N1CCOCC1` is lower in activation: 5.27% for the first, 0.857% for the second.

Going from `Cc1ccc2cc3cc(C(=O)N4CCCCCC4)oc3nc2c1` to `Cc1cc(C)n(-c2ccc(NC(=O)C3CCCCN3C(=O)c3cccs3)cc2)n1` (centres undefined), the activation falls from 0.396% to -0.0869%.

First: O=C(CSc1nc2ncccc2[nH]1)Nc1ccc2c(c1)OCCO2
Second: C[C@H](CO)N1C[C@H](C)[C@@H](CN(C)C(=O)NC2CCCCC2)Oc2ccc(NC(=O)c3ccncc3)cc2C1=O
The activation of the first is lower: 0.487% for the first, 2.08% for the second.

Going from `CC(C)NC(=S)N1CCN(S(C)(=O)=O)CC1` to `COC(=O)c1ccc(C(=O)OC)c(NC(=S)N2CCN(c3cc(Cl)ccc3C)CC2)c1`, the activation rises from 0.831% to 1.94%.

Compared with `COc1cccc(CNC(=O)c2cccnc2Sc2ccc(Cl)cc2)c1`, `O=C(NNc1cc(Cl)ccc1Cl)c1cccnc1Cl` is higher in activation: 0.384% for the first, 0.393% for the second.

Going from `Cc1ccc(S(=O)(=O)CCC(=O)OCc2ccccc2)cc1` to `Cc1ccc(NC(=O)CCOc2ccccc2)cc1S(=O)(=O)Nc1ccccc1Cl`, the activation rises from 0.112% to 2.43%.

Compared with `CCOC(=O)c1ccc(NC(=O)c2nc[nH]c2C(=O)N[C@@H](CCCCNC(=O)OC(C)(C)C)C(=O)OC(C)(C)C)cc1`, `Cc1ccc(C(=O)N/C(=C/c2ccc(-c3cccc([N+](=O)[O-])c3)o2)C(=O)NCCCN(C)C)cc1` is lower in activation: 2.33% for the first, -0.289% for the second.

Compared with `COCCOC(=O)c1c(C)oc2cc(Br)c(OCC(N)=O)cc12`, `CCCN(CCC)C(=S)Nc1cc(C(=O)OC)ccc1C(=O)OC` is higher in activation: 0.018% for the first, 2.25% for the second.

First: Cc1occc1C(=O)NC1CCCN(Cc2ccc(CC(C)C)cc2)C1 (centres undefined)
Second: CN1CCC(=NNC(=O)c2ccc(N(Cc3ccc(Cl)cc3)S(C)(=O)=O)cc2)CC1
The activation of the first is higher: 1.93% for the first, 0.73% for the second.

First: O=C(Nc1c2c(nn1-c1ccccc1)CS(=O)(=O)C2)C1CCCC1
Second: Cc1cccc(NC(=O)CN2CCN(C(=O)C3CCN(C(=O)/C=C/c4ccccc4)CC3)CC2)c1C
The activation of the first is lower: -0.808% for the first, 0.754% for the second.

Compared with `O=C(CSc1nc2ccccc2c(=O)n1CCCO)NC1CC1`, `Cc1cccc(NC(=O)CSC(N)=O)c1C` is lower in activation: 1.02% for the first, -0.357% for the second.

Going from `CC(C)CC(=O)N1CCC(O)(CS(=O)(=O)Cc2ccccc2)CC1` to `Cc1ccc(C)c(S(=O)(=O)N2CCN(c3ncnc4sccc34)CC2)c1`, the activation rises from -0.00639% to 5.68%.

First: Cc1ccc(-c2ccc(/C=C(\C#N)C(N)=S)o2)c([N+](=O)[O-])c1
Second: COc1cc(/C=C2/C(=O)ON=C2C)ccc1OCc1cccc(F)c1
The activation of the first is lower: 3.33% for the first, 30.3% for the second.

Compared with `Cc1cc2c(cc1S(=O)(=O)NCc1ccc(Cl)cc1)OCC(=O)N2`, `COC(=O)C(=Nc1ccccc1)/C(C(=O)C(=O)N(C)c1ccccc1)=C(\O)c1ccc(Cl)cc1` is higher in activation: -0.754% for the first, 0.244% for the second.

First: COc1ccc(-c2c(C(C)=O)c(C)nc3sc4c(=O)n(-c5ccc(C)cc5)nnc4c23)cc1
Second: COc1ccc(C(=O)NCC(=O)N/N=C/c2cccnc2)cc1
The activation of the first is lower: -0.914% for the first, 2.52% for the second.

First: Nc1nc(O)c(CC(=O)O)s1
Second: C=CCOc1ccc(/C=C2/C(=O)ON=C2C)cc1OCC
The activation of the first is lower: -0.635% for the first, 0.964% for the second.

`O=C(NCC12CC3CC(C1)CC(CNC(=O)N1CCCC1)(C3)C2)N1CCCC1` showed an activation of -2.08%.
